Measured values collected from several papers.
Target: Tyrosine-protein kinase Mer (MERTK, Homo sapiens, UniProt Q12866)
Sequence (Q12866 21-999, as in one of the studies): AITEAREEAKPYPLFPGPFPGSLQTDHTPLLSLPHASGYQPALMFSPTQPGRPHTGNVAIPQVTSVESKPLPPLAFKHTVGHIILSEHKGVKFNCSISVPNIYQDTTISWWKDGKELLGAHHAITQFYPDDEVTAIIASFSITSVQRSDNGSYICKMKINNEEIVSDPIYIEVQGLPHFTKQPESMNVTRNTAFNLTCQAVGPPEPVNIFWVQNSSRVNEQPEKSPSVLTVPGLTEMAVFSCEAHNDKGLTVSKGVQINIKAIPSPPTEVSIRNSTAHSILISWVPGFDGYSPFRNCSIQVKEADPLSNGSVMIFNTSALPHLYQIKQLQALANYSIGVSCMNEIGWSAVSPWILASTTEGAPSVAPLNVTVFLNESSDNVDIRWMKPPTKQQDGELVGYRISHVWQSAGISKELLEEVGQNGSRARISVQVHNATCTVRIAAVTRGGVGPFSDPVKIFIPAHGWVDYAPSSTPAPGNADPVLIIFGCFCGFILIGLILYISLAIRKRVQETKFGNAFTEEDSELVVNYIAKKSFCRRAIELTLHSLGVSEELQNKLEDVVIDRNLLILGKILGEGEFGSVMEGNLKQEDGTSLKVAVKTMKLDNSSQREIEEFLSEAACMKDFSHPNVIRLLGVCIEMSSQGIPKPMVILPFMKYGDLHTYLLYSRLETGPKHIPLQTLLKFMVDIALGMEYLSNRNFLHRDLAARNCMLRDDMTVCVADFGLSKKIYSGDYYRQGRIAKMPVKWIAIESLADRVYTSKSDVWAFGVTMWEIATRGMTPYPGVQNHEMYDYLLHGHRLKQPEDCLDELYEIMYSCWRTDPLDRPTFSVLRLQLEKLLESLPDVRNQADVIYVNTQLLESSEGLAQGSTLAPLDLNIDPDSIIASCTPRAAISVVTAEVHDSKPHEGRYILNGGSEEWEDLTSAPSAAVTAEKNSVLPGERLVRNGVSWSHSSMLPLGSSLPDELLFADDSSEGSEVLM

CN(C)c1ncnc(-c2ccc3nc(Nc4cc(CN5CCN(C(=O)CC(F)(F)F)CC5)ccn4)[nH]c3c2)c1Cl
remaining binding (cell-free assay, competition with immobilised ligand; 1 µM): 87%

COc1ncc2cc3ccccc3nc2c1C#N
remaining binding (cell-free assay, competition with immobilised ligand; 5 µM): 100%

CCCOc1ccc([C@@H]2[C@@H](C(=O)O)[C@H](c3ccc4c(c3)OCO4)CN2CC(=O)Nc2c(CC)cccc2CC)cc1
remaining binding (cell-free assay, competition with immobilised ligand; 1 µM): 97%

COc1ccnn2ncc(-c3ccnc(N(C)C)n3)c12
remaining binding (binding; 1 µM): 99%

Cc1cnc(Nc2ccc(C(=O)N3CCC(N4CCCC4)CC3)cc2)nc1-c1cc2ccccc2s1
remaining binding (binding, competition with immobilised ligand; 1 µM): 0.7%

CNC(=O)[C@@H]1CC[C@@H](n2c(-c3ccc4cnccc4c3)nc3ccc(C(=O)NCc4cccc(C(N)=O)c4)cc32)C1
remaining binding (binding, competition with immobilised ligand; 1 µM): 100%

c1cncc(-c2cccc(Nc3nccc(NC4CCCCC4)n3)c2)c1
remaining binding (binding, competition with immobilised ligand; 10 µM): 4.6%

Nc1ncc2c(n1)-c1c([nH]c3ccc(C#CC4CC4)cc13)CCCC2
remaining binding (binding, competition with immobilised ligand; 1 µM): 100%

C[C@H]1CCN(c2nccc(-c3cnn4ncccc34)n2)C1
remaining binding (binding; 1 µM): 94%

O=C(Nc1c[nH]nc1C(=O)NC1CCNCC1)c1cc(F)cc(F)c1
remaining binding (binding, competition with immobilised ligand; 1 µM): 100%

O=C(NCCCN1CCOCC1)c1ccc(Nc2ncc(Cl)c(-c3ccc(Cl)s3)n2)cc1
remaining binding (binding, competition with immobilised ligand; 1 µM): 5.5%

CCc1ccccc1C(=O)Nc1n[nH]c2c(C)c(F)c(C3C(C#N)=C(C)N(C)C(C)=C3C#N)cc12
remaining binding (cell-free assay, competition with immobilised ligand; 1 µM): 80%

Cc1cnn2ncc(-c3ccnc(N(C)C)n3)c2c1
remaining binding (binding; 1 µM): 100%

COc1cnc(Nc2cccc(S(N)(=O)=O)c2)nc1N1CCN(c2ccccc2)C(=O)C1
remaining binding (binding, competition with immobilised ligand; 1 µM): 94%

O=S(=O)(NC1CCC(c2cc(F)ccc2F)(S(=O)(=O)c2ccc(Cl)cc2)CC1)C(F)(F)F (stereo not drawn)
remaining binding (cell-free assay, competition with immobilised ligand; 1 µM): 99%

CC1CCCN1c1nccc(-c2cnn3ncccc23)n1 (stereo not drawn)
remaining binding (binding; 1 µM): 98%

CCC(=O)N[C@H]1CC[C@@H](C(=O)N(C)c2ccc(-c3nc4ccccc4o3)cc2)C1
remaining binding (cell-free assay, competition with immobilised ligand; 1 µM): 100%

CN(C)c1nccc(-c2cnn3ncccc23)n1
remaining binding (binding; 1 µM): 87%

C[C@@]1(Cc2ccc(C#N)cc2)C(=O)N(c2cc(Cl)cc(Cl)c2)c2ncc(C(=O)NC3(c4nc(C5CCC5)no4)CC3)n21
remaining binding (cell-free assay, competition with immobilised ligand; 1 µM): 100%

O=C(c1ccc(Nc2ncc(Cl)c(-c3cc4ccccc4s3)n2)cc1)N1CCC(N2CCCC2)CC1
remaining binding (binding, competition with immobilised ligand; 1 µM): 1.8%

CN(CCCC(F)(F)F)c1nccc(-c2cnn3ncccc23)n1
remaining binding (binding; 1 µM): 100%
